Bioassay records: PubChem BioAssay, several laboratories
Pemphigus Ab inh: blocks pemphigus antibody binding to human desmoglein-3; P32926; DSG3-coupled beads, scFv-anti-DSG3-GFP binding, flow cytometry; active compounds read low; binding (percent of control), % at 10 µM; 0.48% of 310,000 active;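 active = binding more than 3 SD below its plate's average and above zero; inconclusive = below that plate limit but binding exactly zero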;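 also: hits lower antibody fragment binding to DSG3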
LMPTP inh: LMPTP (human) inhibition; P24666; recombinant LMPTP-A, OMFP fluorogenic substrate, fluorescence intensity; inhibition, % at 20 µM; 0.22% of 360,000 active;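 active = compounds that cut the enzyme signal by at least half of the control window in the single-dose screen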;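 also: plate controls were DMSO wells with enzyme plus substrate for no effect and substrate without enzyme for full effect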
Target sequence (P24666 whole entry, looked up): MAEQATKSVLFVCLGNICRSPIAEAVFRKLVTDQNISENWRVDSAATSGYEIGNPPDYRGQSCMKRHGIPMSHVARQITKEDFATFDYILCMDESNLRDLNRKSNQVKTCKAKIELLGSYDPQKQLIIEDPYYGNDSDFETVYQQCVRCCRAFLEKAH
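Assay system: LMPTP-A enzyme. Input: 0.625 nM LMPTP-A final. Probe or stimulus: 400 µM OMFP. Compound dosing: single 20 µM dose. Schedule: 50 min dark incubation at room temperature. Detection: fluorescence intensity of OMFP turnover product. Read-out: percent inhibition versus substrate-only and uninhibited controls. Benchmarks: no-enzyme low control, uninhibited high control.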
STEP inh: inhibitors of human striatal-enriched phosphatase STEP; P54829; recombinant STEP, OMFP fluorogenic substrate, fluorescence; inhibition, % at 20 µM; 0.25% of 360,000 active; AID 588621;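 active = inhibition at 20 µM, scaled per plate between control wells, above about 37%, limit read from the data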;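 also: 0% = DMSO with enzyme and substrate and 100% = substrate only without enzyme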
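Material: STEP (striatal-enriched tyrosine phosphatase) enzyme, cell-free; Compound dosing: 20 µM single dose in 1% DMSO; Technique: fluorescence read at 480 nm ex / 540 nm em; Times: reaction 20 min, ambient temperature; Medium: 50 mM Bis-Tris pH 6.0 with 2.5 mM DTT and 0.005% Tween 20; Also added: OMFP at 25 µM.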
SUMO1 PPI mod: alters human SUMO1 binding to SIM partners; P63165; SUMO1 binding to a labelled peptide, TR-FRET, 1 h; inhibition, % at 20 µM; 0.33% of 360,000 active; AID 602429; in the data active = inhibition above about 37%
Target sequence (P63165 whole entry, looked up): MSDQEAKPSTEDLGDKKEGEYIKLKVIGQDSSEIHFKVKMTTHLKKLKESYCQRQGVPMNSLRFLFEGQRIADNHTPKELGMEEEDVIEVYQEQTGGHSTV
Scp-1 inhibitor: Scp-1 (human) phosphatase inhibition. inhibition, % at 20 µM. Recombinant Scp1, phosphopeptide, malachite green phosphate absorbance. AID 493091. Q9GZU7. 0.88% of 340,000 active;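 active = inhibition above about 50% at 20 µM, limit read from the data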;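 also: plate controls were DMSO wells with enzyme for no effect and wells lacking enzyme for full effect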
Target sequence (Q9GZU7 76-261 limits assumed): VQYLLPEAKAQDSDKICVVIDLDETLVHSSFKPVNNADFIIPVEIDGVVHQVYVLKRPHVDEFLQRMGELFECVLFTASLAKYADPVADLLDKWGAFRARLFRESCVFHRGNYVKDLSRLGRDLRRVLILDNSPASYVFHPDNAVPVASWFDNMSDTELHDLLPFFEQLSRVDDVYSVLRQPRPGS
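Assay system: SCP-1 catalytic fragment, aa 76-261 | Buffer or medium: Tris acetate buffer pH 5.5 with MgCl2 and Tween-20 | Compound: One concentration, 20 µM, with 1.0% DMSO | Also added: Phospho 17-mer peptide substrate | Signal: Absorbance at 630 nm | Incubation: 45 min enzyme reaction at room temperature | Measure: % inhibition of SCP-1 phosphate liberation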
* marks the source's active call; other numbers are inactive results; ? = inconclusive; . = no result shown. Shown are actives, neighbours in structure and some others; about 1.7% of the full set was active somewhere.

SMILES	Pemphigus Ab inh	LMPTP inh	STEP inh	SUMO1 PPI mod	Scp-1 inhibitor
O=C(C[C@H]1C/C=C\C[C@H](NC(=O)OCC2c3ccccc3-c3ccccc32)C(=O)OC[C@@H]2CCCN2C1=O)NCCO	101.3	2.7	0.9	-6.5	2.9
CN(C)c1ccc(/C=C/c2ccc3ccccc3[n+]2C)cc1	94.3	45.7	13.1	-38.4	66.0*
CCC(=O)Nc1ccc(F)c(Cl)c1	107.2	-2.7	1.0	-1.1	-18.1
O=C1CSC(c2nn(-c3ccccc3)cc2-c2cc3ccccc3oc2=O)N1Cc1ccco1 (stereo not given)	103.6	-0.6	3.4	1.6	-8.9
CCOC(=O)C1(C)Oc2cccnc2NC1=O (stereo not given)	118.7	-3.1	-6.1	-7.0	0.4
O=C(O)c1ccc(-c2ccc(/C=c3/sc4nc5ccccc5n4c3=O)o2)cc1Cl	289.2	14.4	89.6*	38.9*	97.8*
CC1(C)Cc2nc3sc4c(=O)n(CC(=O)NCc5ccccc5)cnc4c3cc2CO1	89.2	-0.4	-1.4	43.2*	-7.3
Cc1cc(C(=O)N/N=C/c2ccc(O)c(O)c2O)c(C)n1-c1ccccc1	96.3	55.9*	11.7	8.1	9.2
COC(=O)c1cc(NC(=O)COC(=O)CCc2nc3ccccc3c(=O)[nH]2)cc(C(=O)OC)c1	64.8*	4.2	1.9	2.3	1.1
CCOC(=O)c1sc2nc3c(SCCC(=O)O)cc(C(=O)c4cc(OC)ccc4O)cn3c(=O)c2c1C	55.3*	91.7*	96.4*	83.8*	26.7
Cc1cc(C)nc(NC(=O)Nc2ccc3c(c2)OCO3)c1	80.5	-2.4	-1.1	0.0	0.3
CCCCN=Cc1c(C)[nH]n(-c2ccccc2)c1=S	100.9	-0.1	4.9	-2.6	4.6
Cc1oc(-c2ccccc2F)nc1CS(=O)CC(=O)NCc1ccc(Cl)cc1 (stereo not given)	-11.9*	0.0	-0.2	5.4	-6.3
CC[n+]1c(/C=C/N(C)c2ccccc2)n(-c2ccccc2)c2ccc(-c3nc4ccccc4s3)cc21	168.6	83.2*	10.2	-84.4	32.0
Cc1ccccc1N1CCN(CC(=O)Nc2nccs2)CC1	111.7	0.4	0.4	1.2	-10.2
COc1ccc(N2Cc3cccc(C(=O)NC(C)CCc4ccco4)c3C2=O)cc1 (stereo not given)	108.5	11.6	2.2	5.0	79.1*
CCCCCOc1ccc(C2C(C(=O)c3ccc(C)o3)=C(O)C(=O)N2c2cc(C)on2)cc1 (stereo not given)	95.9	50.2*	3.8	4.4	-21.6
O=C(NCc1cc(Cl)cc(Cl)c1)c1ccc2nc([C@@H]3O[C@H](CO)[C@@H](O)[C@H]3O)[nH]c2c1	.	-1.1	1.8	2.9	.
COc1ccc(NC(=O)COC(=O)CCc2ccccc2)c(OC)c1	48.3*	-0.8	-3.2	2.1	-6.4
COc1ccc(CCNC(=O)c2cc3c(=O)n4ccccc4nc3n(Cc3ccco3)c2=N)cc1OC	78.4	22.7	0.8	10.0	6.8
CCCCOc1ccc(C2C(C(=O)c3ccc(C)o3)=C(O)C(=O)N2Cc2ccco2)cc1 (stereo not given)	.	51.4*	3.8	-2.1	.
NC(=S)N=Nc1c(O)cc(O)c2[nH]c(=O)ccc12	72.6	14.4	39.0	69.4*	84.7*
Cc1nn(-c2ccccc2)c(C)c1NC(=O)COc1cc(F)ccc1[N+](=O)[O-]	?	-1.3	4.1	-10.4	-4.9
O=C(NC(=S)NCc1ccccc1)C1CC1	24.8*	-0.6	1.9	0.9	3.1
Cc1nnc(NC(=O)CSc2nc(N)c(NC(=O)c3cccs3)c(=O)[nH]2)s1	100.8	-0.8	-3.3	5.5	-2.5
SMILES	Pemphigus Ab inh	LMPTP inh	STEP inh	SUMO1 PPI mod	Scp-1 inhibitor
Cc1cc(N2CCN(S(=O)(=O)c3ccc(Cl)c(Cl)c3)CC2)c2ccccc2n1	104.0	54.6*	3.0	6.6	6.4
CC1CCCCC1NC(=O)COC(=O)c1c2c(nc3ccccc13)/C(=C/c1ccco1)CC2 (stereo not given)	77.5*	38.5	5.2	27.6	67.9*
CCCOc1ccc(C(=O)NC(=S)N2CCN(c3cc4c(cc3F)c(=O)c(C(=O)O)cn4CC)CC2)cc1	93.9	49.4	2.7	5.6	-0.8
CCn1cc(C(=O)O)c(=O)c2cnc(N3CCN(C(=S)NC(=O)c4ccc(Cl)cc4Cl)CC3)nc21	.	51.2*	2.7	11.8	-5.8
CC(OC(=O)c1cc2sccc2n1C)C(=O)NCc1ccc2c(c1)OCO2 (stereo not given)	68.6*	1.0	1.7	-0.8	-5.9
COc1ccc(CCC(=O)Nc2c(-c3ccc(N(C)C)cc3)[nH][nH]c2=O)cc1	.	13.0	8.2	47.0*	.
COCCn1c(=NC(=O)c2cccs2)sc2cc(NC(C)=O)ccc21	123.9	-0.1	-1.2	-0.7	-5.5
Cc1noc(C)c1S(=O)(=O)Nc1ccc2c(c1)C(=O)N([C@H](C)CO)C[C@H](C)[C@@H](CN(C)C(=O)Nc1ccccc1)O2	91.0	-1.8	-0.1	4.2	79.3*
N#C/C(=C\c1ccc(O)c(O)c1)C(=O)Nc1cccc2ncccc12	79.4	65.8*	0.4	6.9	27.6
CC(C)NC(=O)c1cc(C2CCCCN2C(=O)c2ccc(C#N)cc2)on1 (stereo not given)	.	-1.9	1.7	-0.7	.
COc1ccccc1NC(=O)NCCN1CCCCC1	104.8	-2.6	2.7	-0.2	0.1
CN(c1cccc(NC(=O)c2ccc(C(C)(C)C)cc2)c1)S(C)(=O)=O	.	1.1	1.6	43.9*	-3.5
CCc1ccc(OCC(=O)c2c(O)c3ccccc3oc2=O)cc1	49.8*	-0.3	0.7	2.5	1.7
CC(=O)OC[C@]12CC[C@H]3[C@@](C)(CC[C@H]4C(C)(C)CCC[C@]34C)[C@@H]1CC(C1=CC(=O)OC1O)O2 (stereo not given in full)	.	4.1	1.0	74.3*	.
Cc1cc2[nH]c3c(c[n+](C)c4ccccc34)c2cc1C	90.1	73.2*	5.4	-4.5	35.6
Cc1nc2cc(NC(=O)N3CCN(c4ccccn4)CC3)ccc2o1	85.1	4.5	-3.1	0.3	-7.7
COC(=O)c1cccc(NC(=S)Nc2cccc(Cl)c2C)c1	87.9	1.6	-2.9	2.6	2.7
C/C=C/COC(=O)c1[nH]c2c(c1C)C(=O)CC(c1ccco1)C2 (stereo not given)	103.3	61.2*	-0.1	14.1	52.4*
C#Cc1ccc([C@@H]2C=C(C(=O)NCc3ccccc3)O[C@H](OCC)[C@H]2CCCO)cc1	107.5	0.3	-4.9	7.0	-4.9
CC(C)Cc1cc(C(=O)Nc2ccc(F)cc2F)no1	104.3	0.8	2.2	0.1	-8.4
Cc1ccc(NCCC(=O)c2ccc(Cl)cc2)cc1	96.7	0.5	-1.1	-1.1	-7.7
Cc1ccc(C(=O)COC(=O)c2ccc(Cl)c(N)c2)s1	104.3	0.2	-1.4	-2.7	-6.1
COc1ccccc1C(=O)NNC(=O)C(=O)NC(C)C	105.0	1.2	-1.9	2.9	0.4
O=C(NCCCNCc1ccccc1)/C(=N\O)c1ccccc1	107.7	0.6	-1.8	-1.9	5.2
O=C(Cn1cnc2c(nnn2Cc2ccc(Cl)cc2)c1=O)c1ccccc1	61.7*	35.0	1.8	10.0	24.4
Cc1cccc(C)c1NC(=O)CN(C)C(=O)c1ccc(OCc2ccccc2)cc1	101.5	-1.2	1.2	2.2	.
